# Measurements of several laboratories.
# Target: Protein kinase C delta type (PRKCD, Homo sapiens, UniProt Q05655)
Structure (SMILES),read-out,technique,tested at,remaining binding [%]
Cc1cnc(Nc2ccc(C(=O)N3CCC(N4CCCC4)CC3)cc2)nc1-c1cc2ccccc2s1,binding,competition with immobilised ligand,1 µM,23
N[C@@H]1CCN(c2nccc(-c3cnn4ncccc34)n2)C1,binding,,1 µM,96
COc1cnc(Nc2cccc(S(N)(=O)=O)c2)nc1N1CCN(c2ccccc2)C(=O)C1,binding,competition with immobilised ligand,1 µM,100
FC(F)(F)Oc1cccc(-c2cnc3ccc(-c4ccncc4)nn23)c1,cell-free assay,competition with immobilised ligand,5 µM,71
O=C(Nc1cnc(Oc2ccc(F)cc2)nc1)N1CCc2ncccc2[C@@H]1c1ccc(F)cc1,cell-free assay,competition with immobilised ligand,1 µM,87
O=C(Nc1c[nH]nc1C(=O)NC1CCNCC1)c1cc(F)cc(F)c1,binding,competition with immobilised ligand,1 µM,100
CN1CCN(c2cnc3c(C4CCN(C(=O)c5ccc(OC(F)(F)F)cc5N)CC4)ncnc3c2)CC1,cell-free assay,competition with immobilised ligand,1 µM,100
C=CC(=O)N1CCC(C(=O)NCC(=O)N2CCN(c3nc(-c4cnc(N)nc4C(F)F)nc(N4CCOCC4)n3)CC2)CC1,binding,competition with immobilised ligand,1 µM,100
c1cncc(-c2cccc(Nc3nccc(NC4CCCCC4)n3)c2)c1,binding,competition with immobilised ligand,10 µM,45
Cc1cnn2ncc(-c3ccnc(N(C)C)n3)c2c1,binding,,1 µM,100
CS(=O)(=O)N1CCCC(NC(=O)[C@H](CCC2CCCCC2)NC(=O)c2ccc(CNc3ncnc4c3nnn4-c3ccccc3)cc2)C1 (stereo partly drawn),cell-free assay,competition with immobilised ligand,0.1 µM,80
CN(c1nccc(-c2cnn3ncccc23)n1)C1CC1,binding,,1 µM,85
O=C(NCCCN1CCOCC1)c1ccc(Nc2ncc(Cl)c(-c3ccc(Cl)s3)n2)cc1,binding,competition with immobilised ligand,1 µM,81
Cc1nc(N2CC[C@@H](O)C2)ncc1-c1cc(C(F)(F)F)cc2[nH]ncc12,cell-free assay,competition with immobilised ligand,1 µM,94
CC1CCCN1c1nccc(-c2cnn3ncccc23)n1 (stereo not drawn),binding,,1 µM,100
O=C(NCCCN1CCOCC1)c1ccc(Nc2nccc(-c3cc4ccccc4s3)n2)cc1,binding,competition with immobilised ligand,1 µM,81
CCN1CCN(Cc2ccc(C(=O)Nc3ccc(C)c(Oc4ccc5c(c4)CC(=O)N5)c3)cc2C(F)(F)F)CC1,binding,competition with immobilised ligand,1 µM,96
C[C@@H]1CCN(c2nccc(-c3cnn4ncccc34)n2)C1,binding,,1 µM,100
C[C@H](c1ccnc(Nc2nc3ccc(-c4cc(N(C)C)ncn4)cc3[nH]2)c1)N1CCN(C(=O)CC(F)(F)F)CC1,cell-free assay,competition with immobilised ligand,0.1 µM,100
CN(C)c1nccc(-c2cnn3ncccc23)n1,binding,,1 µM,100
Cc1cc(NC(=O)c2cccc(S(F)(F)(F)(F)F)c2)cc(-n2ccn3nc(-c4cccnc4)cc23)c1,cell-free assay,competition with immobilised ligand,1 µM,95.8
